Calls of active or inactive are those of the source. The calls are words filed in the database; no cut-off is given here.
What was measured:
[1] = target: T1, Ectonucleotide pyrophosphatase/phosphodiesterase family member 7 (Homo sapiens) (UniProt Q6UWV6); experiment: Inhibition of NPP7 expressed in HEK293 cells assessed as para-nitrophenylphosphoryl choline hydrolysis; format: cell-based
T1 sequence (whole entry): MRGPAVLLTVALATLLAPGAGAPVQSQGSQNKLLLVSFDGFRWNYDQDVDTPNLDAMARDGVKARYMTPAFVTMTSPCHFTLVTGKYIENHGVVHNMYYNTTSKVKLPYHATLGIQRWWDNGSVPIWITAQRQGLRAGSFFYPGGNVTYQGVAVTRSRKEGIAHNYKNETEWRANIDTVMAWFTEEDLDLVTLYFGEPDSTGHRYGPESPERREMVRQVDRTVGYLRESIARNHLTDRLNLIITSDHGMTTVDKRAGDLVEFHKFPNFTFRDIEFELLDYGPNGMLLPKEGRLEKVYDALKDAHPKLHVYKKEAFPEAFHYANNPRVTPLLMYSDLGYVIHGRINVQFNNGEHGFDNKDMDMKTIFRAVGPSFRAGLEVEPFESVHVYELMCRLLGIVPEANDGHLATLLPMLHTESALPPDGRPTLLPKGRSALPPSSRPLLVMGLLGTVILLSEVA
Outline: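 NPP7 from concentrated conditioned medium of transfected HEK293 cells (human NPP7). Inhibitor at 10 μM in 1% DMSO. Substrate pNPPC at […] in 50 mM Tris-HCl pH 8.5 with 150 mM NaCl and 10 mM taurocholic acid, no EDTA, 37 °C. Absorbance taken at 1 h, vehicle-normalized after blank. Mean ± SD of ≥3 wells.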

Autotaxin [2] = target: T2, Autotaxin (Homo sapiens, UniProt Q13822); experiment: Noncompetitive type inhibition of human autotaxin at free state isolated from MDA-MB-231 cells assessed as blockade of FS3 substrate hydrolysis by FRET assay; format: cell-based
Autotaxin [3] = target: T2, Autotaxin; experiment: Noncompetitive type inhibition of human autotaxin at enzyme-substrate complex isolated from […] assessed as blockade of FS3 substrate hydrolysis by FRET assay
Outline: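 ATX source: ~10× concentrated serum-free conditioned medium from MDA-MB-435 cells, buffer-exchanged into 50 mM Tris pH 7.4 with 20% ethylene glycol. FS-3 300 nM–20 μM with three inhibitor levels, including zero. Buffer: 50 mM Tris pH 8.0, 140 mM NaCl, 5 mM KCl, 1 mM CaCl2/MgCl2, 30 μM stripped BSA. Run at 37 °C, ex485/em528. Ki′ from simultaneous nonlinear fit to four inhibition models; lowest residual error chosen.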

[4] = target: T3, Glycerophosphocholine cholinephosphodiesterase ENPP6 (Homo sapiens) (UniProt Q6UWR7); experiment: Inhibition of NPP6 expressed in HEK293 cells assessed as para-nitrophenylphosphoryl choline hydrolysis; format: cell-based
T3 sequence (whole entry): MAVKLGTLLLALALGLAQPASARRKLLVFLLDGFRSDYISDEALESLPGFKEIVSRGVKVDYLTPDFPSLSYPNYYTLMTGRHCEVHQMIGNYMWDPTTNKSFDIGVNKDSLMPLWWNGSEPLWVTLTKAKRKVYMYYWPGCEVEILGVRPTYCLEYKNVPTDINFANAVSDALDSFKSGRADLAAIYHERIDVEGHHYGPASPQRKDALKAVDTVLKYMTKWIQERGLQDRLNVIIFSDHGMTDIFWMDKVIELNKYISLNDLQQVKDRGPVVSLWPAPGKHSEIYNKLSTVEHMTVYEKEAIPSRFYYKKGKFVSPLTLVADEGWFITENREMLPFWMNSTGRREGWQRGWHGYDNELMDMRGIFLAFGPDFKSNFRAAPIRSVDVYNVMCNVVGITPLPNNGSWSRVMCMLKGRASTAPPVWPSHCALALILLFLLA
Outline: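 NPP6 from conditioned medium of HEK293 cells transiently transfected with human NPP6. Inhibitor at 10 μM in 1% DMSO. Substrate pNPPC at 10 mM in 100 mM Tris-HCl pH 9.0 with 500 mM NaCl and 0.05% Triton X-100, 37 °C. Absorbance read at 1 h, normalized to vehicle after cell-free-medium blank. Mean ± SD of ≥3 wells.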

Autotaxin [5] = target: T2, Autotaxin; experiment: Competitive inhibition of human autotaxin at free state isolated from MDA-MB-231 cells assessed as blockade of FS3 substrate hydrolysis by FRET assay; format: cell-based

Structure (SMILES) | Activity [1] | Ki (Autotaxin [2]) | Ki (Autotaxin [3]) | Activity [4] | Ki (Autotaxin [5])
CCn1cc(C(=O)O)c(=O)c2cnc(N3CCN(C(=S)Nc4ccc(C(F)(F)F)cc4)CC3)nc21 | inactive | 13.2 µM | 13.2 µM | inactive | –
CCn1cc(C(=O)O)c(=O)c2cnc(N3CCN(C(=S)Nc4cccc(OC)c4)CC3)nc21 | inactive | – | – | inactive | –
CCCCCCCCc1ccc(CCC(N)(CO)CCCP(=O)(O)O)cc1 (centres undefined) | – | 0.2 µM | – | – | –
CCn1cc(C(=O)O)c(=O)c2cnc(N3CCN(C(=S)Nc4cc(C(F)(F)F)cc(C(F)(F)F)c4)CC3)nc21 | inactive | – | – | inactive | 4 µM
CCn1cc(C(=O)O)c(=O)c2cnc(N3CCN(C(=S)Nc4ccc5nsnc5c4)CC3)nc21 | inactive | – | – | inactive | 7.1 µM
CCn1cc(C(=O)O)c(=O)c2cnc(N3CCN(C(=S)Nc4cccc(C(F)(F)F)c4)CC3)nc21 | inactive | – | – | inactive | 0.7 µM

The remaining lines, values ahead:

Activity [1] | Ki (Autotaxin [2]) | Ki (Autotaxin [3]) | Activity [4] | Ki (Autotaxin [5]) | Structure (SMILES)
inactive | – | – | inactive | 4.5 µM | CCn1cc(C(=O)O)c(=O)c2cnc(N3CCN(C(=S)Nc4cccc(C)c4)CC3)nc21
inactive | – | – | inactive | – | CCn1cc(C(=O)O)c(=O)c2cnc(N3CCN(C(=S)Nc4cccc(F)c4)CC3)nc21
inactive | – | – | inactive | – | CCn1cc(C(=O)O)c(=O)c2cnc(N3CCN(C(=S)Nc4ccc(I)cc4)CC3)nc21
inactive | – | – | inactive | 5.7 µM | CCn1cc(C(=O)O)c(=O)c2cnc(N3CCN(C(=S)Nc4ccc(Cl)cc4)CC3)nc21
inactive | – | – | inactive | – | CCn1cc(C(=O)O)c(=O)c2cnc(N3CCN(C(=S)Nc4cc(Cl)ccc4Cl)CC3)nc21
inactive | – | – | inactive | – | CCn1cc(C(=O)O)c(=O)c2cnc(N3CCN(C(=S)Nc4ccc(C)cc4)CC3)nc21
inactive | – | – | inactive | – | CCn1cc(C(=O)O)c(=O)c2cnc(N3CCN(C(=S)Nc4cccc(Cl)c4)CC3)nc21
inactive | – | – | inactive | – | CCn1cc(C(=O)O)c(=O)c2cnc(N3CCN(C(=S)Nc4ccc(F)cc4)CC3)nc21
inactive | – | – | inactive | – | CCn1cc(C(=O)O)c(=O)c2cnc(N3CCN(C(=S)Nc4cccc(I)c4)CC3)nc21
inactive | – | – | inactive | 4.2 µM | CCn1cc(C(=O)O)c(=O)c2cnc(N3CCN(C(=S)Nc4cc(C)cc(C)c4)CC3)nc21
